Assays:
Conditions in all cases: stereoisomer not certain
[1] = biological target: OR4K17 (Homo sapiens) (UniProt Q8NGC6)
In short: (§1)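 Values were gathered from published papers (main text and supplementary material), with extra details requested from the original authors when needed, and checked for typos and inconsistencies. Each receptor–molecule pair is called responsive (active) if the original authors judged the measured signal statistically different from baseline, and non-responsive (inactive) otherwise. Assay methods varied by source, often transient mammalian cell-line luciferase assays. Recorded details include cell line, G-protein, co-transfected protein and tags.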

[2] = biological target: OR4K2 (Homo sapiens) (UniProt Q8NGD2)
Sequence of OR4K2 (Homo sapiens) (Q8NGD2 whole entry): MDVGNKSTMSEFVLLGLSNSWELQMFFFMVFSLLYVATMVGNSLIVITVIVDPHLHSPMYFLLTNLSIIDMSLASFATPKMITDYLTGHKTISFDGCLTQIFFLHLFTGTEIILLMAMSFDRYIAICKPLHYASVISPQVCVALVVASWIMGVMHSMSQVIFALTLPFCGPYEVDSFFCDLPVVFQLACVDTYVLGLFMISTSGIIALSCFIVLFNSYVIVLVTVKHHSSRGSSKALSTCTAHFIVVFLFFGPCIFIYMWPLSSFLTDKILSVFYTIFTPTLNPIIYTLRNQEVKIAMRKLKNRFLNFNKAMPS
In short: as §1

[3] = biological target: OR4K3 (Homo sapiens) (UniProt Q96R72)
Sequence of OR4K3 (Homo sapiens) (Q96R72 whole entry): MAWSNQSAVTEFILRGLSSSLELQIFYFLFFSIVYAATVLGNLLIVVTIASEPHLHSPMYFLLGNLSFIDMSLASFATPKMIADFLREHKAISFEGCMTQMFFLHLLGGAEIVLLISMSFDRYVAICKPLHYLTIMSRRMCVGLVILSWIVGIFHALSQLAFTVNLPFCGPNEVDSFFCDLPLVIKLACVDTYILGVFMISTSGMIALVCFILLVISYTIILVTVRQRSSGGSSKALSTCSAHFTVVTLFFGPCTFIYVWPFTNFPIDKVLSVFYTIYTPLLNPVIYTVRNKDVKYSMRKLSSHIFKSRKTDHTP
In short: as §1

[4] = biological target: OR4K5 (Homo sapiens) (UniProt Q8NGD3)
Sequence of OR4K5 (Homo sapiens) (Q8NGD3 whole entry): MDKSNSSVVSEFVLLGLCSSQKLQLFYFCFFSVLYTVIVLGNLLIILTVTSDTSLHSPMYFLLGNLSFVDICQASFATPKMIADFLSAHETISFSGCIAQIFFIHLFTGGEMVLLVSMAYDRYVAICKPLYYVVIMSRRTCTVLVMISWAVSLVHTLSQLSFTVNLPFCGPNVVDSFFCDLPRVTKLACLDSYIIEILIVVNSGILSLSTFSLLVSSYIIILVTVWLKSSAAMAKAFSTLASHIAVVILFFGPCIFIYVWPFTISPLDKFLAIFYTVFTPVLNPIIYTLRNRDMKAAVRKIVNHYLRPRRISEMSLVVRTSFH
In short: as §1

[5] = biological target: OR4L1 (Homo sapiens) (UniProt Q8NH43)
Sequence of OR4L1 (Homo sapiens) (Q8NH43 whole entry): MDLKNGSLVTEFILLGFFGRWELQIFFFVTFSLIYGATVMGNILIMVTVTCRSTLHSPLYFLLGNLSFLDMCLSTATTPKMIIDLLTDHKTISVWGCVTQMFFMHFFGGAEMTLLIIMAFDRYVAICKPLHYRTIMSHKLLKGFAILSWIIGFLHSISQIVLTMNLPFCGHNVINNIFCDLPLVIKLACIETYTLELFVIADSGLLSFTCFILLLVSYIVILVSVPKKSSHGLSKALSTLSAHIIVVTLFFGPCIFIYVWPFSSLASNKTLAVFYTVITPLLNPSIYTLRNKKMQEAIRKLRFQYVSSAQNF
In short: as §1

[6] = biological target: OR4M1 (Homo sapiens) (UniProt Q8NGD0)
Sequence of OR4M1 (Homo sapiens) (Q8NGD0 whole entry): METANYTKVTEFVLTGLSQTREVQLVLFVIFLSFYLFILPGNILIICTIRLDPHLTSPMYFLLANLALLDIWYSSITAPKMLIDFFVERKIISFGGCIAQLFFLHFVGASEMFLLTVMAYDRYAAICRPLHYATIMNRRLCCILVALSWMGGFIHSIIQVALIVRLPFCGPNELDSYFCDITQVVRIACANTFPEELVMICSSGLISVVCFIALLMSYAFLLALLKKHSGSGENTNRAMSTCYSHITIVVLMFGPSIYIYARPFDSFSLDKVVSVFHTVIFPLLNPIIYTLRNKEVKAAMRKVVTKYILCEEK
In short: as §1

[7] = system: OR4K2
Sequence of OR4K2 (as listed by the source): as the sequence (Q8NGD2 whole entry) above, with N307I counted along it
In short: as §1

[8] = system: OR4KF
Sequence of OR4KF (as listed by the source): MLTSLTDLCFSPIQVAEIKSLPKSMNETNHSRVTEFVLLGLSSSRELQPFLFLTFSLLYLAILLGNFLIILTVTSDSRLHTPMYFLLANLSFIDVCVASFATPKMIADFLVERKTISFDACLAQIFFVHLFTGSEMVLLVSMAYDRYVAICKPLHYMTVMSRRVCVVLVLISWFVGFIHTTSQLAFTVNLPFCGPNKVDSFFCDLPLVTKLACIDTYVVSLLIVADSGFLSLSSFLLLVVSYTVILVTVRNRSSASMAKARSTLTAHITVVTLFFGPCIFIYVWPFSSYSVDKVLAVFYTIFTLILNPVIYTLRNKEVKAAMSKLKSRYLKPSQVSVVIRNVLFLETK
In short: as §1

[9] = system: OR4KH
Sequence of OR4KH (as listed by the source): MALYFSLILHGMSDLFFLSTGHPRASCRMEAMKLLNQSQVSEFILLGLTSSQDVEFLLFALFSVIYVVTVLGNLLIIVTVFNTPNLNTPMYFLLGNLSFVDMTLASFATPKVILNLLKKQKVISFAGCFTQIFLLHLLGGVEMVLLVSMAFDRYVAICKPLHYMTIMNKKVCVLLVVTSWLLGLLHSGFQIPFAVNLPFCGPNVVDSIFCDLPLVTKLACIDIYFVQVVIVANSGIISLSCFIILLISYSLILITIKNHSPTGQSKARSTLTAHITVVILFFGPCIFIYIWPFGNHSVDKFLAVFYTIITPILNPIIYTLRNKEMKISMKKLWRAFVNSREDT
In short: as §1

[10] = system: OR4L1
Sequence of OR4L1 (as listed by the source): as the sequence (Q8NH43 whole entry) above, with R52S counted along it
In short: as §1

Measured: odorant receptor agonist call

Sequence of OR4K17 (Homo sapiens) (Q8NGC6 as listed by the source): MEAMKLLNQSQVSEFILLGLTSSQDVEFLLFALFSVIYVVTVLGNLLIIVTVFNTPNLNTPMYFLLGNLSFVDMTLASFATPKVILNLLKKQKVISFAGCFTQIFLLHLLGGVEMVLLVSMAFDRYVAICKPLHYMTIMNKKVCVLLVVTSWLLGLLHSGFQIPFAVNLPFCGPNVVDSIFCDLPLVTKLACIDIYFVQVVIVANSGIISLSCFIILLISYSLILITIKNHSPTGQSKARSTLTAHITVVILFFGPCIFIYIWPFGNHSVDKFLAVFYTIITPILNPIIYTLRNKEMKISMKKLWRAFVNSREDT

Cc1c([N+](=O)[O-])c(C)c([N+](=O)[O-])c(C(C)(C)C)c1[N+](=O)[O-]
inactive: [1] | [2] | [3] | [4] | [5] | [6]

C=CCOC(=O)Cc1ccccc1
inactive: [2] | [7] | [4] | [8] | [9] | [5] | [10] | [6]

Reference: the M2OR odorant receptor database
